Bioassay records from PubChem BioAssay.
NTR1 ag – NTR1 (human) agonism | P30989 | NTR1-U2OS beta-arrestin-GFP spot imaging, agonist mode | activation, % at 20 µM | 0.17% of 330,000 active | AID 493036;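 active = activation at or above 40% of the spot to cytoplasm intensity ratio, with at least 20 cells analyzed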
MC4R antag cAMP – blocks human MC4R cAMP signaling; MC4R-expressing cells, MTII-stimulated cAMP, LANCE TR-FRET; inhibition, % at 6.5 µM; 0.48% of 360,000 active; AID 540295;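 active = inhibition above its plate's cutoff, the mean of tested wells on that plate plus 3 SD, cut at about 29% in these data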
Target sequence (P32245 whole entry, looked up): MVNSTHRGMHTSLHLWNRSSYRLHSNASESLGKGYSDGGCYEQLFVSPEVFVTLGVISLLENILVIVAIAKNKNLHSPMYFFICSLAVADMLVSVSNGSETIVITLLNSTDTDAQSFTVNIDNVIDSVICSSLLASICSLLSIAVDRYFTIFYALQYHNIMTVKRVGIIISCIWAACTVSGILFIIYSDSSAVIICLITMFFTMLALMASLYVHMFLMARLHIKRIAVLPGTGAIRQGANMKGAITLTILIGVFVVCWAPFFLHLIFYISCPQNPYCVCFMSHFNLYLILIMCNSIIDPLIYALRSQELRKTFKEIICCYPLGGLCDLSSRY
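Assay system: human MC4R-expressing U2OS cells; reagent: Melanotan II stimulation of cells; dosing: 6.5 µM single dose; timing: compound 30 min, challenge 1 h, detection 1 h; signal: TR-FRET cAMP assay; replicates: one well per compound, no replicates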
Lipid droplet – hepatic lipid droplet formation modulation; AML12 mouse hepatocytes, oleate lipid droplets, BODIPY imaging; 0.4% of 240,000 active; inhibition, % at 6.5 µM;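 active = lipid droplet intensity inhibited by at least 50%, with more than 500 cells counted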
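Assay system: AML12 mouse liver cells | Compound dosing: One dose, 6.5 µM compound | Read-out basis: Droplet intensity reduction, % inhibition | Measured by: Fluorescence imaging, 20x objective, two fields per well | Schedule: Overnight treatment with compound plus oleate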
PREPL inh – inhibits the human prolyl oligopeptidase-like enzyme; inhibition, % at 5.96 µM; Q4J6C6; AID 2751; recombinant PREPL, fluorescence polarization activity-based probe; 0.68% of 320,000 active; in the data active = inhibition above about 43%
MC4R ag barr – human MC4R agonism via beta-arrestin | P32245 | U2OS MC4R beta-arrestin complementation, luminescence; percent of melanotan II response, DMSO zero | activation, % at 8.9 µM | 0.98% of 360,000 active;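 active = activation above a per-plate cutoff, the mean activation of sample wells on that plate plus 3 SD, cut at about 8% in these data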
HTR2A ag – mouse HTR2A agonism via beta-arrestin recruitment. CHO-K1 mHTR2A beta-arrestin complementation, luminescence; percent of 30 µM serotonin response. P35363. 0.66% of 360,000 active. AID 624169. activation, % at 7.6 µM;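 active = activation above a run cutoff, the mean activation of all tested compounds plus 3 SD, cut at about 14% in these data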
Of the large screens only hits and unclear results are named; the others gave an inactive call. A selection: hits, their analogues and other compounds. The true share with any hit is near 2.7%.

N=c1n(CCN2CCCCC2)c2ccccc2n1CC(O)c1ccc(Cl)c(Cl)c1 (configuration not stated)	PREPL inh 50
O=C1[C@H](Cc2ccccc2)NCC=CC[C@H](c2ccc(Cl)cc2)N1Cc1ccccc1	MC4R ag barr 8.6 (no result: NTR1 ag, Lipid droplet, PREPL inh)
CCOC(=O)c1[nH]c(C)c(C(=O)OCC(=O)N2CCc3ccccc32)c1C	MC4R ag barr 8.5
NS(=O)(=O)c1ccc(NC(=O)COC(=O)COc2ccc3ccccc3c2)cc1	HTR2A ag 17
COc1cc(C2CC(c3cccs3)=NN2C(=O)CCl)ccc1OC(F)F (configuration not stated)	MC4R ag barr 22
CCC1=NN(C(=O)CCc2ccccc2)C(O)(C(F)(F)F)C1 (configuration not stated)	none (no result: Lipid droplet)
Cc1cc(C)cc(OCC(=O)Nc2nc(-c3cccnc3)cs2)c1	MC4R ag barr 9.2
Cc1ccc(NC(=O)c2ccccc2OCC(=O)c2ccccc2)cc1	MC4R ag barr 8.6
Cc1cc(Br)cc(Cl)c1OCC(=O)N1CCN(C(=O)c2ccco2)CC1	none (no result: Lipid droplet)
COc1ccc(-n2nnnc2C(C2CC2)N2CCN(C/C=C/c3ccccc3)CC2)cc1 (configuration not stated)	none (no result: NTR1 ag, MC4R antag cAMP, Lipid droplet, PREPL inh, MC4R ag barr)
O=C1C=CC(=O)N1c1ccc(O)cc1	none
COc1ccccc1NS(=O)(=O)c1ccc(C)c(C(=O)NCC(c2ccco2)N2CCCCC2)c1 (configuration not stated)	none
COc1ccccc1C(=O)Nc1nc2cc3c(cc2s1)OCCO3	HTR2A ag 23
Cc1ccc(CCNC(=O)C2CCCN(c3ncnc4c3nc3n4CCCCC3)C2)cc1 (configuration not stated)	none
COc1ccc(-c2sc3ccc(OC)cc3c2-c2ccc(OCCN3CCOCC3)cc2)cc1	none (no result: Lipid droplet, PREPL inh)
O=C(Nc1cccc(C(F)(F)F)c1)C1=CC=CN2CCS(=O)(=O)N=C12	none (no result: Lipid droplet)
Cc1cc2c(cc1C)-c1c(ssc1=Nc1ccc(S(N)(=O)=O)cc1)C(C)(C)N2	none
Cc1sc(NC(=O)CN2CCOCC2)nc1-c1ccc2c(c1)CCN2S(=O)(=O)c1ccccc1	none
CCCCCC(=O)N1C[C@@H](O)[C@H](n2cc(COC(=O)c3ccccc3)nn2)C[C@@H]1c1ccc(Cl)cc1	none (no result: NTR1 ag, Lipid droplet, PREPL inh)
CCOc1ccc(NC(=O)NCCCCc2ccccc2)cc1	MC4R ag barr 9.0
Cc1ccc(CNc2oc(COc3ccccc3Cl)nc2C#N)cc1	MC4R ag barr 9.5 (no result: Lipid droplet)
O=C(O)c1nn(CC(=O)N2CCCCCC2)c(=O)c2ccccc12	none
COc1ccc(C2CC(c3ccc4ccccc4c3)=NN2C(=O)CNC2CCCCC2)cc1 (configuration not stated)	MC4R ag barr 8.5
CCOC(=O)Cn1c(=N)n(CCOc2ccc3ccccc3c2)c2ccccc21	MC4R ag barr 9.6
O=C1CCCCC1C(Nc1ccc(Cl)cc1)c1ccccc1 (configuration not stated)	MC4R ag barr 8.9
Cc1cc(OCC(=O)OCC(=O)NCc2cccs2)ccc1Cl	none (no result: Lipid droplet)
COC(=O)CCCCC1SCC(NC(=O)c2ccccc2)C1=O (configuration not stated)	none
O=C(CN1CCOCC1)Nc1nc(-c2ccc3c(c2)CCN3S(=O)(=O)c2ccccc2)cs1	HTR2A ag 15
O=C(CN1CCc2ccccc21)Nc1ccc2c(c1)OCCCO2	none (no result: Lipid droplet)
CC1Nc2nc(N(C)C)[nH]c(=O)c2NC1C (configuration not stated)	none (no result: NTR1 ag)
O=C(CNC(=O)c1ccc(Br)o1)NNC(=O)c1cccc(Cl)c1	none (no result: Lipid droplet)
OC(CNCCC(c1ccccc1)c1ccccc1)COc1ccccc1 (configuration not stated)	MC4R ag barr 25
O=C(Cn1cc(/C=C\[N+](=O)[O-])c2ccccc21)Nc1ccccc1	NTR1 ag 47
CCN(Cc1ccccc1)C(=O)CN1C(=O)COc2ccc(S(=O)(=O)NC3CCCC3)cc21	none
COc1ccc(C(=O)O)cc1S(=O)(=O)NCCN(C)C	none
COc1ccc(C2CC(c3ccc4ccccc4c3)=NN2C(=O)CN2CCC(C(N)=O)CC2)cc1 (configuration not stated)	none
CC(=O)Nc1cccc(C(=O)OCc2ccc(C(=O)Oc3ccc(Cl)cc3)cc2)c1	MC4R ag barr 13.3 (no result: Lipid droplet)
CCCOc1ccc(/C=N/NC(=O)CN(c2ccc(OCC)cc2)S(C)(=O)=O)cc1	none
O=C1CC(c2ccccc2Cl)c2c(sc3c(=O)[nH]c(CCl)nc23)N1 (configuration not stated)	none (no result: MC4R antag cAMP, MC4R ag barr, HTR2A ag)
CCS(=O)(=O)C1=NN2C(=N)/C(=C\c3ccc(OC(=O)c4ccco4)c(OC)c3)C(=O)N=C2S1	PREPL inh 51
O=C(O)C1=CCCNC1	none (no result: Lipid droplet)
CCOc1ccc(Cn2nnc(C(=O)Nc3cc(C)cc(C)c3)c2N)cc1	MC4R ag barr 9.4
O=C(Nc1ccccn1)c1ccc([N+](=O)[O-])cc1Cl	none
O=C(Nc1ccc(Br)cc1)N1CCCCCCC1	none (no result: Lipid droplet)
O=C(NC(c1ccc2c(c1)OCO2)c1ccccn1)C1CCN(CCOc2ccc(Cl)cc2Cl)CC1 (configuration not stated)	none (no result: NTR1 ag, Lipid droplet, PREPL inh)
O=C(Nc1nc2ccccc2s1)c1ccc(OCC2CCCO2)cc1 (configuration not stated)	Lipid droplet 51.9
O=C(CSc1ccc(Cl)cc1)Nc1ccc(C2SCCS2)cc1	MC4R ag barr 9.6
COc1cc(NC(=O)c2cc(-c3cccnc3)nc3ccc(Br)cc23)cc(OC)c1	MC4R ag barr 8.2 (no result: Lipid droplet)
COc1cc(/C=C/C(=O)O)ccc1O	none (no result: Lipid droplet)
CCN(CC(=O)Nc1ccccc1OC)C(=O)COc1ccc(C#N)cc1	none (no result: NTR1 ag, Lipid droplet, PREPL inh)
COc1ccc(N2CCN(S(=O)(=O)c3ccc(Cl)c(C(F)(F)F)c3)CC2)cc1	MC4R ag barr 8.5
CCC(=O)Nc1ccc2c(c1)Cc1cc(NC(=O)CC)ccc1-2	none (no result: PREPL inh)
Oc1ccccc1C1=Nc2ccccc2N=C(c2ccco2)C1	MC4R ag barr 8.5
